{"source": "ChEMBL document CHEMBL1124387", "about": "“Cardiotonic agents. 9. Synthesis and biological evaluation of a series of (E)-4,5-dihydro-6-[2-[4-(1H-imidazol-1-yl)phenyl]ethenyl]-3 (2H)-pyridazinones: a novel class of compounds with positive inotropic, antithrombotic, and vasodilatory activities for the treatment of congestive heart failure” (J Med Chem, 1989)", "key": {"Canis familiaris [1]": {"system": "Canis familiaris", "assay": "Weight of thrombus after 60 min of 1 ug/kg/min", "format": "functional, Canis lupus familiaris", "how_it_was_run": "(§1)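 Pentobarbital-anesthetized (32 mg/kg iv), ventilated dogs, allowed 30 min to stabilize. Continuous infusion of compound (1.0, 3.0 or 10.0 μg/kg/min) or saline began 15 min before 50 μA current was applied to an intraluminal electrode in the circumflex coronary artery. After 60 min of stimulation the animals were euthanized and the thrombus dissected and weighed. One treatment per animal.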"}, "Canis familiaris [2]": {"system": "Canis familiaris", "assay": "Hemodynamic activity in anesthetized dog as percent change in left ventricular myocardial activity from baseline (2271 mmHg/s) at 0.01 mg/kg administered intravenously", "format": "functional, Canis lupus familiaris, Heart left ventricle", "settings": "route intravenous", "how_it_was_run": "(§2)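 Acutely instrumented anesthetized dogs (n = 6), 30-min control period. Compound in 0.9% saline, or dilute HCl diluted with saline, at 0.1 mL/kg iv over 1 min. At least four ascending half-log doses, 10 min apart, one compound per animal. Recorded: LV dP/dtmax, heart rate, aortic pressure and forelimb resistance. Values are maximum response from control average ± SEM.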"}, "Canis familiaris [3]": {"system": "Canis familiaris", "assay": "Cardiovascular activity in presence of beta-adrenoceptor blockade in dogs as percent change in blood pressure from base line (116/94 mmHg) at 0.01 mg/kg dose before nadolol administration; -9/-11"}, "Canis familiaris [4]": {"system": "Canis familiaris", "assay": "Hemodynamic activity in anesthetized dog as percent change in heart rate from baseline (152 bpm) at 0.3 mg/kg administered intravenously", "format": "functional, Canis lupus familiaris", "settings": "route intravenous", "how_it_was_run": "as §2"}, "Homo sapiens [5]": {"species": "Homo sapiens", "assay": "In vitro inhibition of ADP stimulated platelet aggregation in human thrombocyte enriched plasma", "format": "functional", "how_it_was_run": "(§3)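 Human platelet-rich plasma from aspirin/NSAID-free donors, adjusted to 250 000 platelets/μL with platelet-poor plasma. Drug in DMSO/saline (1% DMSO final) was added before ADP or collagen, with doses set by titration. Read-out was aggregation extent (ADP, curve height) or rate (collagen, major slope) as % of saline control.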"}, "Canis familiaris [6]": {"system": "Canis familiaris", "assay": "Hemodynamic activity in anesthetized dog as percent change in left ventricular myocardial activity from baseline (2271 mmHg/s) at 0.003 mg/kg administered intravenously", "format": "functional, Canis lupus familiaris, Heart left ventricle", "settings": "route intravenous", "how_it_was_run": "as §2"}, "Canis familiaris [7]": {"system": "Canis familiaris", "assay": "Cardiovascular activity in presence of beta-adrenoceptor blockade in dogs as percent change in heart rate from base line (121 bpm) at 0.01 mg/kg", "format": "functional, Canis lupus familiaris"}, "Canis familiaris [8]": {"system": "Canis familiaris", "assay": "Cardiovascular activity in presence of beta-adrenoceptor blockade in dogs as percent change in left ventricular myocardial contractility from base line (2327 mmHg/s) at 0.01 mg/kg dose before nadolol administration"}, "Canis familiaris [9]": {"system": "Canis familiaris", "assay": "Cardiovascular activity in presence of beta-adrenoceptor blockade in dogs as percent change in forelimb vascular resistance from base line (4.71 mmHg/mL/min) at 0.01 mg/kg before nadolol administration"}, "Canis familiaris [10]": {"system": "Canis familiaris", "assay": "Hemodynamic activity in anesthetized dog as percent change in blood pressure from baseline (123 mmHg) at 0.3 mg/kg administered intravenously", "format": "functional, Canis lupus familiaris", "settings": "route intravenous", "how_it_was_run": "as §2"}, "Canis familiaris [11]": {"system": "Canis familiaris", "assay": "Hemodynamic activity in anesthetized dog as percent change in left ventricular myocardial activity from baseline (2271 mmHg/s) at 0.03 mg/kg administered intravenously", "format": "functional, Canis lupus familiaris, Heart left ventricle", "settings": "route intravenous", "how_it_was_run": "as §2"}, "Canis familiaris [12]": {"system": "Canis familiaris", "assay": "Hemodynamic activity in anesthetized dog as percent change in blood pressure from baseline (123 mmHg) at 0.003 mg/kg administered intravenously", "format": "functional, Canis lupus familiaris", "settings": "route intravenous", "how_it_was_run": "as §2"}, "Canis familiaris [13]": {"system": "Canis familiaris", "assay": "Cardiovascular activity in presence of beta-adrenoceptor blockade in dogs as percent change in left ventricular myocardial contractility from base line (1869 mmHg/s) at 0.01 mg/kg dose given 15 min after nadolol", "format": "functional, Canis lupus familiaris, Heart left ventricle"}, "[14]": {"assay": "Inhibition of phosphodiesterase 3 from guinea pig cardiac tissue at 1*10e-7-1*10e-4 M", "parameters": "species or system Cavia porcellus", "how_it_was_run": "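Fraction III cAMP-PDE from guinea pig heart or human platelets. Substrate [3H]cyclic AMP 1.0 μM at 30°C, with hydrolysis held to ≤10-20% and kept linear over 30 min. Compounds in DMSO, 2.5% final.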"}, "Canis familiaris [15]": {"system": "Canis familiaris", "assay": "Hemodynamic activity in anesthetized dog as percent change in heart rate from baseline (152 bpm) at 0.003 mg/kg administered intravenously", "format": "functional, Canis lupus familiaris", "settings": "route intravenous", "how_it_was_run": "as §2"}, "Canis familiaris [16]": {"system": "Canis familiaris", "assay": "Hemodynamic activity in anesthetized dog as percent change in fore limb resistance from baseline (2.77 mmHg/mL/min) at 0.003 mg/kg administered intravenously", "format": "functional, Canis lupus familiaris", "settings": "route intravenous", "how_it_was_run": "as §2"}, "Canis familiaris [17]": {"system": "Canis familiaris", "assay": "Decrease in thrombus weight in anesthetized dog coronary artery", "format": "functional, Canis lupus familiaris", "how_it_was_run": "as §1"}, "Homo sapiens [18]": {"species": "Homo sapiens", "assay": "In vitro inhibition of ADP stimulated platelet aggregation in human whole blood", "format": "functional", "how_it_was_run": "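Human whole blood from aspirin/NSAID-free fasted donors, read by impedance aggregometry 5 min after adding ADP or collagen. Aggregation expressed as % of control (2-6 replicates), plotted against log drug concentration; IC50 obtained by extrapolation.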"}, "Canis familiaris [19]": {"system": "Canis familiaris", "assay": "Weight of thrombus after 60 min of 3 ug/kg/min", "format": "functional, Canis lupus familiaris", "how_it_was_run": "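Anesthetized adult dogs were given sodium pentobarbital (32 mg/kg iv), intubated and artificially respired, then allowed 30 min to stabilize after surgery. Circumflex coronary thrombosis was induced by delivering 50 μA through an intraluminal silver-coated copper electrode, which denuded the endothelium. Continuous drug or saline infusion began 15 min before current onset and ran throughout, with one treatment per animal. After 60 min of stimulation the thrombus was dissected and weighed.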"}, "Canis familiaris [20]": {"system": "Canis familiaris", "assay": "Percentage increase in left ventricular contractility in anesthetized dog", "format": "functional, Canis lupus familiaris, Heart left ventricle"}, "Canis familiaris [21]": {"system": "Canis familiaris", "assay": "Hemodynamic activity in anesthetized dog as percent change in heart rate from baseline (152 bpm) at 0.1 mg/kg administered intravenously", "format": "functional, Canis lupus familiaris", "settings": "route intravenous", "how_it_was_run": "as §2"}, "Canis familiaris [22]": {"system": "Canis familiaris", "assay": "Hemodynamic activity in anesthetized dog as percent change in fore limb resistance from baseline (2.77 mmHg/mL/min) at 0.001 mg/kg administered intravenously", "format": "functional, Canis lupus familiaris", "settings": "route intravenous", "how_it_was_run": "as §2"}, "Canis familiaris [23]": {"system": "Canis familiaris", "assay": "Hemodynamic activity in anesthetized dog as percent change in heart rate from baseline (152 bpm) at 0.001 mg/kg administered intravenously", "format": "functional, Canis lupus familiaris", "settings": "route intravenous", "how_it_was_run": "as §2"}, "Homo sapiens [24]": {"species": "Homo sapiens", "assay": "In vitro inhibition of collagen stimulated platelet aggregation in human thrombocyte enriched plasma", "format": "functional", "how_it_was_run": "as §3"}, "Canis familiaris [25]": {"system": "Canis familiaris", "assay": "Hemodynamic activity in anesthetized dog as percent change in fore limb resistance from baseline (2.77 mmHg/mL/min) at 0.3 mg/kg administered intravenously", "format": "functional, Canis lupus familiaris", "settings": "route intravenous", "how_it_was_run": "as §2"}, "Canis familiaris [26]": {"system": "Canis familiaris", "assay": "Hemodynamic activity in anesthetized dog as percent change in blood pressure from baseline (123 mmHg) at 0.001 mg/kg administered intravenously", "format": "functional, Canis lupus familiaris", "settings": "route intravenous", "how_it_was_run": "as §2"}, "Canis familiaris [27]": {"system": "Canis familiaris", "assay": "Hemodynamic activity in anesthetized dog as percent change in heart rate from baseline (152 bpm) at 0.01 mg/kg administered intravenously", "format": "functional, Canis lupus familiaris", "settings": "route intravenous", "how_it_was_run": "as §2"}, "Canis familiaris [28]": {"system": "Canis familiaris", "assay": "Hemodynamic activity in anesthetized dog as percent change in blood pressure from baseline (123 mmHg) at 0.03 mg/kg administered intravenously", "format": "functional, Canis lupus familiaris", "settings": "route intravenous", "how_it_was_run": "as §2"}, "Canis familiaris [29]": {"species": "Canis familiaris", "assay": "50% increase in myocardial contractility (dP/dT max) in dogs", "format": "functional, Canis lupus familiaris, Myocardium", "how_it_was_run": "as §2"}, "Canis familiaris [30]": {"system": "Canis familiaris", "assay": "Hemodynamic activity in anesthetized dog as percent change in heart rate from baseline (152 bpm) at 0.03 mg/kg administered intravenously", "format": "functional, Canis lupus familiaris", "settings": "route intravenous", "how_it_was_run": "as §2"}, "Canis familiaris [31]": {"system": "Canis familiaris", "assay": "Hemodynamic activity in anesthetized dog as percent change in blood pressure from baseline (123 mmHg) at 0.01 mg/kg administered intravenously", "format": "functional, Canis lupus familiaris", "settings": "route intravenous", "how_it_was_run": "as §2"}, "Canis familiaris [32]": {"system": "Canis familiaris", "assay": "Cardiovascular activity in presence of beta-adrenoceptor blockade in dogs as percent change in blood pressure from base line (109/88 mmHg) at 0.01 mg/kg dose given 15 min after nadolol; -10/-13", "format": "functional, Canis lupus familiaris"}}}
{"smiles": "CC1CC(=O)NN=C1/C=C/c1ccc(-n2ccnc2)cc1.Cl", "note": "(configuration not stated)", "values": [{"measurement": "Thrombus weight", "setting": "Canis familiaris [1]", "result": 10.7, "unit": "mg"}, {"measurement": "Change", "setting": "Canis familiaris [2]", "result": 65, "unit": "%"}, {"measurement": "Change", "setting": "Canis familiaris [3]", "result": -9, "unit": "%"}, {"measurement": "Change", "setting": "Canis familiaris [4]", "result": 33, "unit": "%"}, {"measurement": "IC50", "setting": "Homo sapiens [5]", "result": 300, "unit": "nM"}, {"measurement": "Change", "setting": "Canis familiaris [6]", "result": 19, "unit": "%"}, {"measurement": "Change", "setting": "Canis familiaris [7]", "result": 6, "unit": "%"}, {"measurement": "Change", "setting": "Canis familiaris [8]", "result": 56, "unit": "%"}, {"measurement": "Change", "setting": "Canis familiaris [9]", "result": -19, "unit": "%"}, {"measurement": "Change", "setting": "Canis familiaris [10]", "result": -40, "unit": "%"}, {"measurement": "Change", "setting": "Canis familiaris [11]", "result": 117, "unit": "%"}, {"measurement": "Change", "setting": "Canis familiaris [12]", "result": -5, "unit": "%"}, {"measurement": "Change", "setting": "Canis familiaris [13]", "result": 25, "unit": "%"}, {"measurement": "IC50", "setting": "[14]", "result": 250, "unit": "nM"}, {"measurement": "Change", "setting": "Canis familiaris [15]", "result": 5, "unit": "%"}, {"measurement": "Change", "setting": "Canis familiaris [16]", "result": -15, "unit": "%"}, {"measurement": "Inhibition", "setting": "Canis familiaris [17]", "result": 40, "unit": "%"}, {"measurement": "IC50", "setting": "Homo sapiens [18]", "result": 90, "unit": "nM"}, {"measurement": "Thrombus weight", "setting": "Canis familiaris [19]", "result": 6.3, "unit": "mg"}, {"measurement": "Increase", "setting": "Canis familiaris [20]", "result": 19, "unit": "%"}, {"measurement": "Change", "setting": "Canis familiaris [21]", "result": 28, "unit": "%"}, {"measurement": "Change", "setting": "Canis familiaris [22]", "result": 0.3, "unit": "%"}, {"measurement": "Change", "setting": "Canis familiaris [23]", "result": 0.2, "unit": "%"}, {"measurement": "IC50", "setting": "Homo sapiens [24]", "result": 30, "unit": "nM"}, {"measurement": "Change", "setting": "Canis familiaris [25]", "result": -54, "unit": "%"}, {"measurement": "Change", "setting": "Canis familiaris [26]", "result": -2, "unit": "%"}, {"measurement": "Change", "setting": "Canis familiaris [27]", "result": 12, "unit": "%"}, {"measurement": "Change", "setting": "Canis familiaris [28]", "result": -24, "unit": "%"}, {"measurement": "Dose", "setting": "Canis familiaris [29]", "result": 8, "unit": "µg/kg"}, {"measurement": "Change", "setting": "Canis familiaris [30]", "result": 23, "unit": "%"}, {"measurement": "Change", "setting": "Canis familiaris [31]", "result": -13, "unit": "%"}, {"measurement": "Change", "setting": "Canis familiaris [32]", "result": -10, "unit": "%"}]}
